Consider 12 compounds from ChEMBL document CHEMBL1133361, “Synthesis and biological activity of peptidyl aldehyde urokinase inhibitors” (Bioorg Med Chem Lett, 2000).

Data set [1] deals with Tissue-type plasminogen activator (Homo sapiens, UniProt P00750). Kind of data set: The compound was tested in vitro for its inhibitory activity against human t-PA enzyme, activity expressed as IC50. In outline: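 Human t-PA (1 nM final) was tested for cleavage of chromogenic substrate Pefachrome t-PA. IC50 was taken as the inhibitor concentration giving 50% inhibition of substrate cleavage.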

Data set [2] is described as follows: Area under curve in dog after administration of 20 mg/kg dose through peroral route. It counts as ADME, organism-based, Canis lupus familiaris. The arrangement: dose 20 mg/kg, route oral. Particulars: in vivo, po. Put shortly:
(§1)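 Conscious dogs (n=3) were given a single 20 mg/kg oral dose. Plasma drug levels were quantified by solid-phase extraction followed by HPLC mass spectrometry, and elimination half-life, Cmax and AUC were derived from the plasma concentration-time profile.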

The nature of data set [3]: Apparent terminal elimination half-life in rat plasma after administration of 50 mg/kg dose through subcutaneous route. Particulars: sc.
Data set [4] is described as follows: Total concentration in rat plasma after administration of 50 mg/kg dose through subcutaneous route. Particulars: sc.
Data set [5] is described as follows: Maximum concentration in rat plasma after administration of 50 mg/kg dose through subcutaneous route. It counts as ADME, organism-based. The arrangement: dose 50 mg/kg, route subcutaneous. Particulars: sc. Put shortly: (§2)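 Rats (n=3) received 50 mg/kg subcutaneously. Plasma was sampled over 24 h after dosing the parent aldehyde, or over 30 h after dosing its carbonate prodrug, with parent and prodrug measured. Levels were quantified by solid-phase extraction and HPLC mass spectrometry, and half-life and Cmax were taken from the concentration-time profile.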

A short description of data set [6]: Apparent terminal elimination half-life in dog after administration of 20 mg/kg dose through peroral route. It is filed as ADME, organism-based, Canis lupus familiaris. The arrangement: dose 20 mg/kg, route oral. Conditions: in vivo, po. In outline: as §1
Data set [7] in a line: Area under curve in rat plasma after administration of 50 mg/kg dose through subcutaneous route. Particulars: sc.
Data set [8] is described as follows: Maximum concentration in rat plasma after administration of 50 mg/kg dose through subcutaneous route. Particulars: sc.
Data set [9] addresses Urokinase-type plasminogen activator (Homo sapiens, UniProt P00749). The experiment in a line: The compound was tested in vitro for its inhibitory activity against human urokinase enzyme, activity expressed as IC50.
Data set [10] is described as follows: Maximum concentration in dog after administration of 20 mg/kg dose through peroral route. It counts as ADME, organism-based, Canis lupus familiaris. Also noted: dose 20 mg/kg, route oral. Particulars: in vivo, po. In outline: as §1
In a further data set the target is Plasminogen (Homo sapiens, UniProt P00747). Kind of data set: The compound was tested in vitro for its inhibitory activity against human Plasmin enzyme, activity expressed as IC50.
Data set [11] can be described thus: Apparent terminal elimination half-life in rat plasma after administration of 50 mg/kg dose through subcutaneous route. It is filed as ADME, organism-based. The arrangement: dose 50 mg/kg, route subcutaneous. Particulars: sc. Put shortly:
as §2

Data set [12] is described as follows: Apparent terminal elimination half-life in rat plasma after administration of 50 mg/kg dose through subcutaneous route. Conditions: sc. This is another data set of the same source.

SMILES strings stand for the structures.

Chain of Plasminogen (P00747 97-580 limits assumed): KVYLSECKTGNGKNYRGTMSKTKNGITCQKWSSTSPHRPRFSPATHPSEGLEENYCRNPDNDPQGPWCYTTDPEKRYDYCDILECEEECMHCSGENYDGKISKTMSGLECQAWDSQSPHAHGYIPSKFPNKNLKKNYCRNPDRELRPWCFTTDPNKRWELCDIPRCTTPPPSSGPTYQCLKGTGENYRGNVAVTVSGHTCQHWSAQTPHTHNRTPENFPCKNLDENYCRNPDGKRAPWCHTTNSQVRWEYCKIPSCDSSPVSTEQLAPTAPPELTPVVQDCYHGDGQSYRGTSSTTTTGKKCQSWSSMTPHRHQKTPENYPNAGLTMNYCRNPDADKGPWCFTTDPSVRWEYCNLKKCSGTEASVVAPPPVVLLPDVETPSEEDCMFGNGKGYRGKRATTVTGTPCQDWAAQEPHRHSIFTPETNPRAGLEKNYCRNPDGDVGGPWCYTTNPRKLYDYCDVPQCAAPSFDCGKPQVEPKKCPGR
Chain of Plasminogen (P00747 581-810 limits assumed): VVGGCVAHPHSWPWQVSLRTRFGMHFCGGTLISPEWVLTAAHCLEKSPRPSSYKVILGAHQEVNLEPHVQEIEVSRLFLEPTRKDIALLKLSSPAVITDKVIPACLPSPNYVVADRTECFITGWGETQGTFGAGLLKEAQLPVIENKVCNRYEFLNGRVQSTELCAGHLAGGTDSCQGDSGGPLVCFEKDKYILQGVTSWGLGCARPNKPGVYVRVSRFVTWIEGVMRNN
Chain of Tissue-type plasminogen activator (P00750 whole entry): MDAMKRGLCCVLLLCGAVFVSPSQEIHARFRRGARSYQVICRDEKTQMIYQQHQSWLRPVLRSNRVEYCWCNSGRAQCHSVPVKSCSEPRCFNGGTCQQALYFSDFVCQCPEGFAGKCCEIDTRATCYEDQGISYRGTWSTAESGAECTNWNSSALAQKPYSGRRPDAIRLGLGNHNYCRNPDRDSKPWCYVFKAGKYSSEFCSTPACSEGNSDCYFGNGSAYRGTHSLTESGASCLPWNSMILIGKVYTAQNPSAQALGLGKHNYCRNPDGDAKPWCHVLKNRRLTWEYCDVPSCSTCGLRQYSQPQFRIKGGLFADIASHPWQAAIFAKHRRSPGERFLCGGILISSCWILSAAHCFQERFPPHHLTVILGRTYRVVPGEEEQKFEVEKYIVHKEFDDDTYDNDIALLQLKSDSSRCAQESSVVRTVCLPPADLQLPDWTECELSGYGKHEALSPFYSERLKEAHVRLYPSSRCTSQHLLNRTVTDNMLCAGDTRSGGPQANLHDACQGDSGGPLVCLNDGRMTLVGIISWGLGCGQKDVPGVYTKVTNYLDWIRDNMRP

What is called IC50 is the midpoint of a concentration-inhibition curve. High values mean lower potency, low ones higher potency. Broadly, the AUC is concentration integrated over time. Read a low AUC as less exposure. The term half-life denotes the time needed for the level to fall by half in the phase considered. As a reminder, the Tmax is the time at which the peak concentration occurs. The term Cmax denotes the highest concentration seen after dosing. Turning to `CC(C)COC(=O)N[C@H](CO)C(=O)N[C@@H](C)C(=O)N[C@H]1CCCN(C(=N)N)C1O.O=C(O)C(F)(F)F` (some centres not stated), the IC50 was more than 2500 nM in data set [1], 23.1 nM in data set [9] and 1460 nM against Plasminogen. Also, the AUC in data set [2] is 38900 ng·h/mL; in [7], 44500 ng·h/mL. The half-life in data set [3] is 5 h; in data set [6], 0.85 h; in data set [11] it was 5 h. For the same compound, the time of peak concentration (Tmax) in data set [4] worked out at 2.33 h. The Cmax in data set [5] was determined as 4700 ng/mL; in data set [8] it was 4700 ng/mL; in data set [10], 22900 ng/mL.

As for `C[C@H](NC(=O)[C@@H](CO)NS(=O)(=O)Cc1ccccc1)C(=O)N[C@H]1CCCN(C(=N)N)C1O` (some centres not stated), the figures for the 50% inhibitory concentration (IC50) (in data set [1]; in data set [9]; against Plasminogen) were more than 2500 nM, 5.1 nM and 275 nM, respectively.

Regarding `C[C@@H](NC(=O)[C@@H](CO)NC(=O)OCc1ccccc1)C(=O)N[C@H]1CCCN(C(=N)N)C1O` (some centres not stated), the IC50 (in data set [1]; in data set [9]; on Plasminogen) was more than 2500 nM in each case.

Take `C[C@H](NC(=O)[C@@H](CO)NC(=O)OCc1ccccc1)C(=O)N[C@H]1CCCN(C(=N)N)C1O` (some centres not stated): the IC50 was more than 2500 nM in data set [1] and 904 nM against Plasminogen.

Take `C[C@H](NC(=O)[C@@](C)(CO)NC(=O)OCc1ccccc1)C(=O)N[C@H]1CCCN(C(=N)N)C1O` (some centres not stated): the half-inhibitory concentration (IC50) (in data set [1]; in data set [9]; against Plasminogen) was more than 2500 nM each time.

On to `CC(C)COC(=O)N[C@H](COC(=O)O)C(=O)N[C@@H](C)C(=O)N[C@H]1CCCN(C(=N)N)C1O.O=C(O)C(F)(F)F` (some centres not stated), for which the time of peak concentration (Tmax) in data set [4] amounted to 2.67 h. In data set [7], this compound showed an AUC of 38600 ng·h/mL. Besides, the half-life in data set [12] was 10.7 h. In data set [8], this compound returned a Cmax of 2300 ng/mL.

As for `N=C(N)N1CCC[C@H](NC(=O)C2CCN2C(=O)[C@@H](CO)NC(=O)OCc2ccccc2)C1O` (some centres not stated), the 50% inhibitory concentration (IC50) in [1] is more than 2500 nM; in data set [9] it was 11 nM; on Plasminogen it was 482 nM.

Turning to `C[C@H](NC(=O)[C@@H](CO)NS(=O)(=O)c1ccccc1)C(=O)N[C@H]1CCCN(C(=N)N)C1O` (some centres not stated), the concentration for half-maximal inhibition (IC50) in [1] was more than 2500 nM; at Plasminogen, 1170 nM.

On to `C[C@H](NC(=O)[C@@H](CO)NS(=O)(=O)CCc1ccccc1)C(=O)N[C@H]1CCCN(C(=N)N)C1O` (some centres not stated), for which the IC50 in data set [1] is more than 2500 nM; in data set [9] it was 3.1 nM; against Plasminogen, 367 nM.

Regarding `N=C(N)N1CCCC(NC(=O)[C@H]2CCCN2C(=O)C(CO)NC(=O)OCc2ccccc2)C1O` (some centres not stated), the IC50 in data set [1] was more than 2500 nM; against Plasminogen, 125 nM.

On to `CC(O)[C@@H](NC(=O)OCc1ccccc1)C(=O)N[C@@H](C)C(=O)N[C@H]1CCCN(C(=N)N)C1O` (some centres not stated), for which the IC50 is more than 2500 nM in data set [1], 261 nM in data set [9] and 699 nM on Plasminogen.

Take `N=C(N)N1CCC[C@@H](NC(=O)[C@H]2CCCCN2C(=O)[C@@H](CO)NC(=O)OCc2ccccc2)C1O` (some centres not stated): the results for the IC50 in data set [1] and in data set [9] were more than 2500 nM and 101 nM, respectively.
